Measured values taken from ChEMBL document CHEMBL1122833, “Potential antitumor agents. 44. Synthesis and antitumor activity of new classes of diacridines: importance of linker chain rigidity for DNA binding kinetics and biological activity” (J Med Chem, 1985).

What was measured:
[1] = Lipophilicity (Rm); format: physicochemical; settings: chromatographic, drug cations at pH 1-2
L1210 = assay: In vitro inhibitory dose that reduces L1210 cell line by 50% when added for a period of 70h; format: functional; settings: Mus musculus, L1210, 70 h; read-out: ID50 (the source's name)
Procedure, shortened: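 L1210 cultures were exposed to drug for 70 h, and cells were then counted. IC50 is the drug concentration (nM) that reduces cell numbers to 50% of untreated controls.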

P388 [2] = assay: (§1) Highest nontoxic optimal dose administered intraperitoneally after inoculation of P388 leukemia cells; format: functional, Mus musculus
Procedure, shortened: (§2)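 Mice were inoculated with 10^6 P388 leukemia cells. Drug was given intraperitoneally in 30% v/v EtOH/water on days 1, 5 and 9 after inoculation. OD is the highest nontoxic dose in mg/kg per day.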

P388 [3] = assay: (§3) The % increase in lifespan of treated animals over that of control group of animals injected with tumor alone; format: functional, Mus musculus
P388 [4] = assay: as §3; format: functional, Mus musculus; remark: listed apart in the source
[5] = Chromatographic measure of drug lipophilicity determined for drug cations was evaluated; format: physicochemical
P388 [6] = assay: as §1; format: functional, Mus musculus; procedure, shortened: as §2; remark: listed apart in the source

Compound | Rm [1] | IC50 (L1210) | OD (P388 [2]) | ILS (P388 [3]) | ILS (P388 [4]) | Rm [5] | OD (P388 [6])
Cn1nc(C(=O)NCCNc2c3ccccc3nc3ccccc23)cc1C(=O)NCCNc1c2ccccc2nc2ccccc12 | -0.3 | 13 nM | 20 mg/kg | 46% |  |  | 
c1ccc2c(NCCCCCCCNc3c4ccccc4nc4ccccc34)c3ccccc3nc2c1 | 0.21 | 50 nM | 8.9 mg/kg | <20% |  |  | 
c1ccc2c(NCCN3CCN(CCNc4c5ccccc5nc5ccccc45)CC3)c3ccccc3nc2c1 | -0.77 | 78 nM | 3 mg/kg | <20% |  |  | 
c1ccc2c(NCCCCCCCCCNc3c4ccccc4nc4ccccc34)c3ccccc3nc2c1 | 0.4 | 160 nM | 5.9 mg/kg | <20% |  |  | 
c1ccc2c(NCCCNCCNCCCNc3c4ccccc4nc4ccccc34)c3ccccc3nc2c1 | -0.86 | 560 nM | 10 mg/kg | <20% |  |  | 
O=C(CCCNc1c2ccccc2nc2ccccc12)NCCNc1c2ccccc2nc2ccccc12 | -0.19 | > 3500 nM | 50 mg/kg | <20% |  |  | 
Cn1nc(C(=O)NCCCCNc2c3ccccc3nc3ccccc23)cc1C(=O)NCCCCNc1c2ccccc2nc2ccccc12 | 0.11 | 24 nM | 8.9 mg/kg | 26% |  |  | 
c1ccc2c(NCCCCCNc3c4ccccc4nc4ccccc34)c3ccccc3nc2c1 | 0.02 | 3700 nM | 20 mg/kg | <20% |  |  | 
Cn1nc(C(=O)NCCCNc2c3ccccc3nc3ccccc23)cc1C(=O)NCCCNc1c2ccccc2nc2ccccc12 | 0 | 55 nM | 20 mg/kg | 65% |  |  | 
c1ccc2c(NCCCNCCCNc3c4ccccc4nc4ccccc34)c3ccccc3nc2c1 | -0.53 | 480 nM | 5 mg/kg | <20% |  |  | 
c1ccc2c(NCCCN3CCN(CCCNc4c5ccccc5nc5ccccc45)CC3)c3ccccc3nc2c1 | -0.72 |  | 3 mg/kg | <20% | <20% | -0.72 | 3 mg/kg
O=C(CCNc1c2ccccc2nc2ccccc12)NCCNc1c2ccccc2nc2ccccc12 | -0.43 | > 3500 nM | 50 mg/kg | <20% |  |  | 
c1ccc2c(NCCCCCCNc3c4ccccc4nc4ccccc34)c3ccccc3nc2c1 | 0.15 | 110 nM | 13.3 mg/kg | <20% |  |  | 
c1ccc2c(NCCCCNc3c4ccccc4nc4ccccc34)c3ccccc3nc2c1 | -0.21 | 10800 nM | 30 mg/kg | <20% |  |  | 
O=C(CCCNc1c2ccccc2nc2ccccc12)NCCCNc1c2ccccc2nc2ccccc12 | -0.12 | > 3500 nM | 50 mg/kg | <20% |  |  | 
c1ccc2c(NCCCCCCCCCCNc3c4ccccc4nc4ccccc34)c3ccccc3nc2c1 | 0.45 | 280 nM | 5.9 mg/kg | <20% |  |  | 
CN(CCCNc1c2ccccc2nc2ccccc12)CCCNc1c2ccccc2nc2ccccc12 | -0.65 | 780 nM | 10 mg/kg | <20% |  |  | 
c1ccc2c(NCCNCCNCCNc3c4ccccc4nc4ccccc34)c3ccccc3nc2c1 | -0.9 | 2900 nM | 10 mg/kg | <20% |  |  | 
O=C(CCNc1c2ccccc2nc2ccccc12)NCCCNc1c2ccccc2nc2ccccc12 | -0.28 | > 3500 nM | 15 mg/kg | <20% |  |  | 
c1ccc2c(NCCCCCCCCNc3c4ccccc4nc4ccccc34)c3ccccc3nc2c1 | 0.28 | 170 nM | 8.9 mg/kg | <20% |  |  | 
c1ccc2c(NCCCCNCCCNc3c4ccccc4nc4ccccc34)c3ccccc3nc2c1 | -0.39 | 29 nM | 10 mg/kg | <20% |  |  | 
O=C(CNc1c2ccccc2nc2ccccc12)NCCNc1c2ccccc2nc2ccccc12 | -0.41 | > 4000 nM | 50 mg/kg | <20% |  |  | 
O=C(CNc1c2ccccc2nc2ccccc12)NCCCNc1c2ccccc2nc2ccccc12 | -0.24 | > 3500 nM | 50 mg/kg | <20% |  |  | 
Nc1c2ccccc2nc2ccccc12 [AMINACRINE] | -0.08 | 1900 nM | 20 mg/kg | <20% |  |  | 
